Test results from ChEMBL document CHEMBL1144050, “Two novel acetogenins, annoglaxin and 27-hydroxybullatacin, from Annona glabra” (J Nat Prod, 1999).
≈ marks a conversion by molar mass, not a printed value.

Assays:
[1] = (§1) Toxicity in brine shrimp; format: organism-based; settings: artemia salina, in vivo
[2] = tested on: A549; assay: Cytotoxicity against human A549 cells after 7 days by MTT assay; format: functional; settings: A549, 168 h, read-out: ED50 (the source's name)
Procedure, shortened: (§2)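 Standard 7-day MTT cytotoxicity assay on human tumour lines: A-549 (lung carcinoma), MCF-7 (breast carcinoma), HT-29 (colon adenocarcinoma), A-498 (kidney carcinoma), PC-3 (prostate adenocarcinoma), PACA-2 (pancreatic carcinoma). Adriamycin was run as the positive control standard.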

[3] = tested on: MCF7; assay: Cytotoxicity against human MCF7 cells after 7 days by MTT assay; format: functional; procedure, shortened: as §2
[4] = tested on: HT-29; assay: Cytotoxicity against human HT29 cells after 7 days by MTT assay; format: functional; settings: for EC50: Homo sapiens, HT-29, 168 h, read-out: ED50 (the source's name); procedure, shortened: as §2
[5] = tested on: A498; assay: Cytotoxicity against human A498 cells after 7 days by MTT assay; format: functional; settings: for EC50: Homo sapiens, A498, 168 h, read-out: ED50 (the source's name); procedure, shortened: as §2
[6] = tested on: PC-3; assay: Cytotoxicity against human PC-3 cells after 7 days by MTT assay; format: functional; settings: for EC50: Homo sapiens, PC-3, 168 h, read-out: ED50 (the source's name); procedure, shortened: as §2
[7] = tested on: MIA PaCa-2; assay: Cytotoxicity against human PACA2 cells after 7 days by MTT assay; format: functional; settings: for EC50: Homo sapiens, MIA PaCa-2, 168 h, read-out: ED50 (the source's name); procedure, shortened: as §2
[8] = tested on: Artemia salina; assay: as §1; format: organism-based; settings: in vivo

Structure (SMILES)	LC50 [1] [µg/mL]	EC50 [2] [µg/mL]	ED50 [3] [×10⁻⁴ ug/ml]	EC50 [4] [µg/mL]	EC50 [5] [µg/mL]	EC50 [6] [µg/mL]	EC50 [7] [µg/mL]	LC50 [8] [×10⁻² ug/ml]	ED50 [4] [×10⁻⁵ ug/ml]	ED50 [5] [×10⁻⁸ ug/ml]	ED50 [6] [×10⁻⁹ ug/ml]	ED50 [7] [×10⁻⁹ ug/ml]	EC50 ([3]; Homo sapiens, MCF7, 168 h, read-out: ED50 (the source's name)) [µg/mL]
CCCCCCCCCC[C@H](O)C[C@@H](O)[C@H]1CC[C@H]([C@H](O)CCC(=O)CCC[C@H](O)CCCCCC2=C[C@H](C)OC2=O)O1 [ANNOGLAXIN]	0.29 (≈ 0.475 µM)	1.1 (≈ 1.8 µM)	4.3	0.18 (≈ 0.295 µM)	1.8 (≈ 2.95 µM)	0.87 (≈ 1.42 µM)	1.6 (≈ 2.62 µM)						
CCCCCCC[C@H](O)CC[C@H](O)[C@H]1CC[C@H]([C@H]2CC[C@H]([C@H](O)CCCCCCCCCC[C@@H](O)CC3=C[C@H](C)OC3=O)O2)O1		0.0021 (≈ 0.00329 µM)	7.8					4.3	1.8	3.1	<1	<1	
COc1cccc2c1C(=O)c1c(O)c3c(c(O)c1C2=O)C[C@@](O)(C(=O)CO)C[C@@H]3O[C@H]1C[C@H](N)[C@H](O)[C@H](C)O1 [DOXORUBICIN]		0.0013 (≈ 0.00239 µM)		0.01 (≈ 0.0184 µM)	0.0019 (≈ 0.0035 µM)	0.02 (≈ 0.0368 µM)	0.0043 (≈ 0.00791 µM)						0.09 (≈ 0.166 µM)
